{"source": "paper PMC3949138", "about": "(Journal of veterinary pharmacology and therapeutics, 2013)", "key": {"[1]": {"settings": "ref Sandhu et al., 2007, cited from earlier work"}, "dogs": {"tested_on": "dogs", "settings": "dog, in vivo; cited from earlier work"}, "cats": {"tested_on": "cats", "experiment": "Tolerability monitoring in cats", "format": "in vivo", "procedure,_shortened": "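Six cats dosed in the crossover (2 mg/kg IV in DMSO; 250 mg/m2 PO capsules) had physical examinations. CBC (14 parameters) and serum biochemistry (16 values) were taken 1 week before, 24 h after and 1 week after each dose. Daily food intake was recorded for 1 week before and after each dosage; days compared by […].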"}, "[2]": {"experiment": "Serum pharmacokinetics of SAHA in cats after IV and PO administration", "format": "in vivo", "procedure,_shortened": "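Six adult SPF cats (3 female, 3 male, 10–18 months) in a randomized crossover with 1-week washout: 2 mg/kg IV (20 mg/mL in DMSO) or 250 mg/m2 PO in gelatin capsules. Serum without anticoagulant at set times up to 1440 min, stored at −70 °C. d5-SAHA internal standard at 1000 ng/mL final; acetonitrile extraction; C18 UPLC, positive-ion ESI MS/MS; LOQ 2.26 ng/mL; non-compartmental parameters.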"}, "[3]": {"tested_on": "acetylated histone (H3K9,14)", "format": "in vivo, cats"}, "[4]": {"settings": "ref Kelly et al., 2005, cited from earlier work"}, "[5]": {"settings": "after IV administration of the SAHA/DMSO mixture"}, "[6]": {"settings": "cats n=6, 250 mg/m2 PO, mean ± SD"}}, "note": "Where “and” joins values, the source holds several entries; their conditions need not be identical. Equal values may be shown once. Read-outs that look alike come from different tables or passages of the source.", "data": [{"smiles": "O=C(CCCCCCC(=O)Nc1ccccc1)NO", "note": "[SAHA, Suberoylanilidehydroxamic acid]", "values": [{"measurement": "oral bioavailability", "setting": "[1]; dog", "value": 1.8, "unit": "%"}, {"measurement": "terminal elimination half-life", "setting": "[1]; dogs, 2 mg/kg IV", "value": 12, "unit": "min"}, {"measurement": "AUC0-τ", "setting": "[1]; dogs, 20 mg/kg oral", "value": 0.42, "unit": "µM·h"}, {"measurement": "Cmax", "setting": "[1]; read-out: average Cmax, dogs, 20 mg/kg oral", "value": 260, "unit": "nM"}, {"measurement": "no observed adverse effects level (NOAEL)", "setting": "dogs", "value": 60, "unit": "mg/kg"}, {"measurement": "overall tolerability", "setting": "cats; 2 mg/kg IV and 250 mg/m2 PO, domestic cats", "value": "well tolerated"}, {"measurement": "change in daily food intake following drug administration", "setting": "cats; 1 week before and 1 week after each dosage (IV and PO)", "value": "No significant change"}, {"measurement": "duration of moderate bleeding from venipuncture sites", "setting": "cats; [5]", "value": "up to 5 minutes"}, {"measurement": "moderate bleeding from venipuncture sites (cats affected)", "setting": "cats; [5]", "value": "2/6"}, {"measurement": "open-mouth breathing (cats affected)", "setting": "cats; immediately following 2 mg/kg IV injection in DMSO", "value": "2/6"}, {"measurement": "Cmax", "setting": "[2]; both, cat, serum, po, 250 mg/m2", "value": "~160", "unit": "nM"}, {"measurement": "AUC", "setting": "[2]; both, serum, iv, 2 mg/kg", "value": "150 ± 40", "unit": "ng·h/mL"}, {"measurement": "AUC(0-inf)", "setting": "[2]; both, serum, iv, 2 mg/kg", "value": "150 ± 50", "unit": "ng·h/mL"}, {"measurement": "clearance", "setting": "[2]; both, serum, iv, 2 mg/kg", "value": 233, "unit": "mL/min/kg"}, {"measurement": "half-life", "setting": "[2]; both, serum, iv, 2 mg/kg", "value": 9, "unit": "min"}, {"measurement": "half-life", "setting": "[2]; both, serum, po, 2 mg/kg", "value": "120 ± 60", "unit": "min"}, {"measurement": "AUC", "setting": "[2]; both, serum, po, 250 mg/m2", "value": "0.266 µM·h and 70 ng·h/mL"}, {"measurement": "AUC(0-inf)", "setting": "[2]; both, serum, po, 250 mg/m2", "value": "80 ± 20", "unit": "ng·h/mL"}, {"measurement": "Cmax", "setting": "[2]; both, serum, po, 250 mg/m2", "value": 160, "unit": "nM"}, {"measurement": "bioavailability", "setting": "[2]; both, serum, po, 250 mg/m2", "value": "8 ± 4", "unit": "%"}, {"measurement": "Cmax", "setting": "[2]; cat, serum, po, 60 mg/kg", "value": 50.1, "unit": "ng/mL"}, {"measurement": "T1/2λz (elimination half-life)", "setting": "[2]; cats n=6, 2 mg/kg IV in DMSO, serum, mean ± SD", "value": "9 ± 1.8", "unit": "min"}, {"measurement": "Percent Extrapolated (of AUC)", "setting": "[2]; cats n=6, 2 mg/kg IV, mean ± SD", "value": "0.6 ± 0.2", "unit": "%"}, {"measurement": "Cmaxobs (observed maximum serum concentration)", "setting": "[2]; [6]", "value": "41.7 ng/mL and 40 ± 10 ng/mL"}, {"measurement": "Percent Extrapolated (of AUC)", "setting": "[2]; [6]", "value": "17 ± 7", "unit": "%"}, {"measurement": "Tmaxobs (time to observed maximal serum concentration)", "setting": "[2]; [6]", "value": "36 ± 18", "unit": "min"}, {"measurement": "acetylated histone protein in blood leukocytes (acetyl H3/total H3)", "setting": "[3]; 4 cats, 2 mg/kg IV and 250 mg/m2 PO", "value": "An increase in acetylated histone protein was detected"}, {"measurement": "time for acetylated histone protein to return to baseline", "setting": "[3]; 4 cats, after IV and PO administration", "value": "approximately 2 hours"}, {"measurement": "histone acetylation in peripheral blood mononuclear cells", "setting": "[3]; single cat #11-245, 60 mg/kg PO, 0, 60, 120, 1440 min", "value": "demonstrated a pharmacodynamic effect which roughly correlated with pharmacokinetics"}, {"measurement": "half-life following IV administration", "setting": "[4]; humans, IV, 2003, Kelly et al.", "value": "21 to 58", "unit": "min"}, {"measurement": "bioavailability", "setting": "[4]; patients with advanced cancer, estimated", "value": 43, "unit": "%"}]}]}
